Cardio protect: myocardial damage modulation in H9c2 cells; H9c2 cardiomyocytes, H2O2 injury protection, ATPLite, 2 h; protection from H2O2 cell death, % at 20 µM; 360,000 compounds, 0.63% hits; AID 588492;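 active means compounds giving at least 50% protection of heart cells from peroxide-induced death in the single-dose screen, raw or plate-pattern-corrected value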
Myeloid diff MLP: promotes myeloid progenitor differentiation | ER-HoxA9 myeloid progenitors, lysozyme-GFP differentiation, flow cytometry | calls only at 10 µM | 360,000 compounds, 1% hits;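 active means normalized GFP-positive differentiation at or above the plate's own cutoff, the solvent-only control mean plus 3 SD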;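 further: cells exposed to compound for four days before flow analysis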
HNF4A DNA FP: change in binding of human HNF4 alpha to DNA | activity change, % at 10 µM | 360,000 compounds, 0.3% hits | HNF4a-FITC DNA binding, fluorescence polarization, 1 h; in the data active means activity change above about 30%, passing the limit was not always enough
SENP1 FRET inh: blocks the human SENP1 SUMO protease catalytic domain | 360,000 compounds, 0.21% hits | Q9P0U3 | inhibition, % at 10 µM | AID 624204 | recombinant SENP1 catalytic domain, CyPet-SUMO1-YPet FRET cleavage;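 active means inhibition at least 30% at 10 µM, raw YFP signal under a set limit, fluorescence ratio 0.5 to 1.5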
Target sequence (Q9P0U3 419-644 limits assumed): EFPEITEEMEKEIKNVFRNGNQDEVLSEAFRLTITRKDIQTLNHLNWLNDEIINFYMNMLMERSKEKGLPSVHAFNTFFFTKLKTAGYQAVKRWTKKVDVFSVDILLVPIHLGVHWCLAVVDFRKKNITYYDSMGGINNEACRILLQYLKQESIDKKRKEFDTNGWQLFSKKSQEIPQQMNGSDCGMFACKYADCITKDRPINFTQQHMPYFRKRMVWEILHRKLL
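Assay system: hSENP1 catalytic domain, recombinant. Amount: SENP1 enzyme, 20 pM final. Schedule: 50 min reaction, RT, dark. Technique: FRET, CFP and YFP emission. Control set: no-enzyme wells low, DMSO-plus-enzyme wells high control.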
Pemphigus Ab inh: inhibitors of pemphigus antibody binding to human desmoglein-3; AID 588358; 310,000 compounds, 0.48% hits; DSG3-coupled beads, scFv-anti-DSG3-GFP binding, flow cytometry; hits give low values; binding (percent of control), % at 10 µM;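 active means binding more than 3 SD below its plate's average and above zero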;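 further: hits lower antibody fragment binding to DSG3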
Granule exo inh: blocks lytic granule exocytosis; TALL-104 LAMP-1 surface exposure, flow cytometry; cells stimulated with thapsigargin and PMA; 360,000 compounds, 0.66% hits; inhibition, % at 10 µM;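 active means inhibition above about 55%, limit read from the data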
Myeloid diff: compounds promoting myeloid differentiation; shares compounds with Myeloid diff MLP; ER-HoxA9 myeloid progenitors, GFP/Mac1 double-positive flow; calls only; 2,300 compounds, 2% hits;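 active means share of green or green-and-red cells above 9 and 9% in run 1 or 4 and 3% in run 2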
GFP autofluor: flagged as fluorescent in myeloid differentiation counter-screen. ER-HoxA9 myeloid progenitors, no estrogen, GFP autofluorescence flow cytometry; vehicle wells 0%, positive control 100%. shares compounds with Myeloid diff MLP. fluorescence response, % (test concentration not listed). 2,300 compounds, 7.4% hits. AID 651707;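 active means over 5% cells positive for green fluorescent reporter, or over 2% positive for both it and APC stain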
Numbers stand for hits; ! = not confirmed by another sample. The list is not random: actives were taken first. Their share in the collection is about 3%.

CCOc1ccc(NC(=O)CSc2nnnn2C2CC2)cc1S(=O)(=O)N1CCCC1 was read as Cardio protect inactive, Myeloid diff MLP inactive, HNF4A DNA FP inactive, SENP1 FRET inh inactive, Pemphigus Ab inh inactive and Granule exo inh inactive.
Screening CCc1cc(=O)oc2cc(C)cc(OCC(=O)N3CCC(C(=O)NC(C)C)(c4ccccc4)CC3)c12 returned Cardio protect inactive, Myeloid diff MLP inactive, HNF4A DNA FP inactive, SENP1 FRET inh inactive, Pemphigus Ab inh inactive and Granule exo inh inactive.
Screening C=CCC[C@@H](Cc1ccc(F)cc1)C(=O)OC[C@@H]1CCCN1C(=O)[C@@H](CC=C)CC(=O)N[C@@H](CO)Cc1ccccc1 returned Cardio protect inactive, Myeloid diff MLP inactive, HNF4A DNA FP inactive, SENP1 FRET inh inactive, Pemphigus Ab inh inactive and Granule exo inh inactive.
For O=S(=O)(c1ccc2c(c1)OCCO2)N1CCN(c2nc3ccccc3s2)CC1 the results were Cardio protect inactive, Myeloid diff MLP inactive, HNF4A DNA FP inactive, SENP1 FRET inh inactive, Pemphigus Ab inh inactive, Granule exo inh inactive, Myeloid diff inactive and GFP autofluor inactive.
CCCCCCOC(=O)C(C#N)c1nc2ccccc2nc1N1CCN(CC)CC1 (centres undefined) was read as Cardio protect inactive, Myeloid diff MLP active, HNF4A DNA FP inactive, SENP1 FRET inh inactive, Pemphigus Ab inh inactive, Granule exo inh inactive, Myeloid diff inactive and GFP autofluor inactive.
Cn1c2ccccc2c(=O)c2ccc(NCc3ccc4c(c3)OCO4)cc21 was read as Cardio protect 71, Myeloid diff MLP active, HNF4A DNA FP inactive, SENP1 FRET inh inactive, Pemphigus Ab inh inactive, Granule exo inh inactive, Myeloid diff inactive and GFP autofluor inactive.
For CC/C(C)=N/Nc1ccc(S(=O)(=O)N2CCCC2)cc1[N+](=O)[O-] the results were Cardio protect inactive, Myeloid diff MLP active, HNF4A DNA FP inactive, SENP1 FRET inh inactive, Pemphigus Ab inh inactive, Granule exo inh inactive, Myeloid diff inactive and GFP autofluor inactive.
Screening Oc1ccc(N2CCN(c3nnnn3-c3ccccc3)CC2)cc1 returned Cardio protect inactive, Myeloid diff MLP active, HNF4A DNA FP inactive, SENP1 FRET inh inactive, Pemphigus Ab inh inactive, Granule exo inh inactive, Myeloid diff inactive and GFP autofluor inactive.
For COc1ccccc1-c1ccc(SCc2ccc(F)cc2)nn1 the results were Cardio protect inactive, Myeloid diff MLP active, HNF4A DNA FP inactive, SENP1 FRET inh inactive, Pemphigus Ab inh inactive, Granule exo inh inactive, Myeloid diff inactive and GFP autofluor inactive.
`C=C(C)COc1ccc2c(C)c(CC(=O)OC)c(=O)oc2c1C` gave Cardio protect inactive, Myeloid diff MLP inactive, HNF4A DNA FP inactive, SENP1 FRET inh inactive, Pemphigus Ab inh inactive, Granule exo inh inactive, Myeloid diff inactive and GFP autofluor inactive.
Screening c1ccc(Cc2nn3c(Cn4nnc5ccccc54)nnc3s2)cc1 returned Cardio protect inactive, Myeloid diff MLP inactive, HNF4A DNA FP inactive, SENP1 FRET inh inactive, Pemphigus Ab inh inactive, Granule exo inh inactive, Myeloid diff inactive and GFP autofluor inactive.
`Cc1cc(N2CCOCC2)nc2ccc(NC(=O)CCC(=O)N3CCN(c4ccccc4)CC3)cc12` gave Cardio protect inactive, Myeloid diff MLP inactive, HNF4A DNA FP inactive, SENP1 FRET inh inactive, Pemphigus Ab inh inconclusive and Granule exo inh inactive.
COc1cccc(NC(=O)C2CC(=O)N(C)C(=Nc3cccc(F)c3)S2)c1 (centres undefined) was read as Cardio protect inactive, Myeloid diff MLP inactive, HNF4A DNA FP inactive, SENP1 FRET inh inactive, Pemphigus Ab inh inactive, Granule exo inh inactive, Myeloid diff inactive and GFP autofluor inactive.
For Cc1cc(/C=C2\SC(=S)N(C)C2=O)c(C)n1-c1cccc(O)c1 the results were Cardio protect inactive, Myeloid diff MLP active, HNF4A DNA FP 72.3, SENP1 FRET inh inactive, Pemphigus Ab inh inactive, Granule exo inh inactive, Myeloid diff inactive and GFP autofluor inactive.
`COc1ccccc1NC(=S)N(CCN1CCCCCC1)Cc1cccs1` gave Cardio protect inactive, Myeloid diff MLP inactive, HNF4A DNA FP inactive, SENP1 FRET inh inactive and Granule exo inh inactive.
Screening CC(=O)N1N=C(c2ccc(C)cc2)CC1c1ccc2c(c1)OCO2 (centres undefined) returned Cardio protect inactive, Myeloid diff MLP inactive, HNF4A DNA FP inactive, SENP1 FRET inh inactive and Granule exo inh inactive.
Screening O=c1[nH]cnc2onc(-c3ccc(F)cc3)c12 returned Cardio protect inactive, Myeloid diff MLP inactive, HNF4A DNA FP inactive, SENP1 FRET inh inactive, Pemphigus Ab inh inactive and Granule exo inh inactive.
For O=[N+]([O-])c1ccc(Nc2ccccc2O)c2nonc12 the results were Cardio protect inactive, Myeloid diff MLP active, HNF4A DNA FP inactive, SENP1 FRET inh inactive, Pemphigus Ab inh inactive, Granule exo inh inactive, Myeloid diff inactive and GFP autofluor inactive.
For C[C@H](NC(=O)c1nc[nH]c1C(=O)N(C)CCO)c1ccccc1 the results were Cardio protect inactive, Myeloid diff MLP inactive, HNF4A DNA FP inactive, SENP1 FRET inh inactive and Granule exo inh inactive.
`CC(C)(C)OC(=O)N[C@@H](Cc1ccccc1)C(=O)N1CCC(C(=O)N[C@@H](CCC(N)=O)C(=O)O)CC1` gave Cardio protect inactive, Myeloid diff MLP inactive, HNF4A DNA FP inactive, SENP1 FRET inh inactive, Pemphigus Ab inh inactive and Granule exo inh inactive.
N=C(N)SCc1nc2ccccc2c(=O)n1-c1ccccc1 was read as Cardio protect inactive, Myeloid diff MLP active!, HNF4A DNA FP inactive, SENP1 FRET inh inactive, Pemphigus Ab inh inactive, Granule exo inh inactive, Myeloid diff inactive and GFP autofluor inactive.
CCCC/C(C)=N/NC(=O)CN(c1ccc(Br)cc1)S(=O)(=O)c1ccccc1 was read as Cardio protect inactive, Myeloid diff MLP inactive, HNF4A DNA FP inactive, SENP1 FRET inh inactive, Pemphigus Ab inh inactive and Granule exo inh inactive.
For CCOC(=O)C1(CC2CC2)CCN(C(=O)c2cccnc2C)CC1 the results were Cardio protect inactive, Myeloid diff MLP inactive, HNF4A DNA FP inactive, SENP1 FRET inh inactive, Granule exo inh inactive, Myeloid diff inactive and GFP autofluor inactive.
For CCC1CCCCN1c1nc(-c2ccncc2)nc2ccccc12 (centres undefined) the results were Cardio protect inactive, Myeloid diff MLP inactive, HNF4A DNA FP inactive, SENP1 FRET inh inactive, Pemphigus Ab inh inactive and Granule exo inh inactive.

Source: PubChem BioAssay
